Compound activity as filed in PubChem BioAssay.
An excerpt weighted towards active compounds, which were near 1.3% of everything screened.
HKDC1 inh: HKDC1 hexokinase inhibitors, primary screen, biochemical, fluorescence, uHTS; inhibition, % at 20 µM; 340,000 compounds, 0.16% hits; recombinant HKDC1, G6PDH/diaphorase resazurin coupled fluorescence; Q2TB90; AID 493160, 2011;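 active = inhibition above about 35% when tested at 20 µM, limit read from the data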;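 also: plate controls were DMSO wells with enzyme for no effect and DMSO wells lacking enzyme for full effect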
Target sequence (Q2TB90 whole entry, looked up): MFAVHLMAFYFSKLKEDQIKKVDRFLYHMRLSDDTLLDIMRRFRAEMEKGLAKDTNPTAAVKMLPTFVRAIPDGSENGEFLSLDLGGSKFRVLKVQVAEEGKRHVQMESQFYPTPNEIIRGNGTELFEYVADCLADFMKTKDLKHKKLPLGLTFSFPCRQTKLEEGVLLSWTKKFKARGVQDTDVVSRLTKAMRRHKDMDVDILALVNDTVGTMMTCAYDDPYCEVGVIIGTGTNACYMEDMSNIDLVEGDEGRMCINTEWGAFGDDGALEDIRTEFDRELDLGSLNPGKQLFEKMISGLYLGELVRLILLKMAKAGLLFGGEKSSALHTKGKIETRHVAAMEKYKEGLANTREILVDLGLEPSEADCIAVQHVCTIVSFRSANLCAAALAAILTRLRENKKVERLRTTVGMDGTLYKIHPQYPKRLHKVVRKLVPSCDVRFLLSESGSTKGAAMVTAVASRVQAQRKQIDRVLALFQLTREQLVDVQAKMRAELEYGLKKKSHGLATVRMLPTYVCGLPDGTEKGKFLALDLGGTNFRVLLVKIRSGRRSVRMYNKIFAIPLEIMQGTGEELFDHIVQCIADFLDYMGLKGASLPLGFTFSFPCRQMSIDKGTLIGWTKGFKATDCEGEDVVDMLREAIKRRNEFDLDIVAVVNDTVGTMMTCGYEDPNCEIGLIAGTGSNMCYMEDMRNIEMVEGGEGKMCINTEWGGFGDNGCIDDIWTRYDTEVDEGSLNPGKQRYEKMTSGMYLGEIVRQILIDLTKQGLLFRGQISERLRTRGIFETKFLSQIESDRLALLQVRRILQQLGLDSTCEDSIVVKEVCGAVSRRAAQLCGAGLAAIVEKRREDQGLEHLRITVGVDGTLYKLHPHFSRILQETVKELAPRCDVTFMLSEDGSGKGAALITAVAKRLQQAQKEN
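Incubation: 90 min at room temperature in dark / Material: recombinant HKDC1 (HK5) hexokinase enzyme, produced in-house / Quantity: enzyme 5 µg/mL final / Compound: one dose of 20 µM, 1% DMSO / Reagent: glucose and ATP substrates / Buffer or medium: Tris pH 8.0 buffer with MgCl2, Tween-20, BSA, BME / Technique: resorufin fluorescence at 613 nm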
Tb hexokinase: Trypanosoma brucei hexokinase 1 inhibitors, primary screen, biochemical, G6PDH-coupled NADH absorbance, MLSCN library | inhibition, % at 10 µM | AID 1430, 2008 | recombinant TbHK1, G6PDH-coupled NADH A340 | 220,000 compounds, 0.11% hits;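 active = inhibition of 50% or more in the single-dose primary screen; inactive = inhibition below 50%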
Diaph inh CS: diaphorase inhibitors and chemical oxidizers, primary screen, counter-screen for diaphorase-coupled primary assays, biochemical, uHTS, resorufin fluorescence | diaphorase resazurin-to-resorufin fluorescence, NADH, 16 min; bacterial (C. kluyveri) enzyme, not human | inhibition, % at 20 µM | 190,000 compounds, 0.69% hits | AID 1217, 2008;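 active = primary screen inhibition at 20 µM above a set limit, cut at about 50% in these data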;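 also: plate controls were DMSO with full reaction for no effect and wells lacking NADH for full effect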
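Test system: bacterial diaphorase enzyme (C. kluyveri); Quantity: 0.14 U/mL diaphorase, enzyme working solution; Times: reaction incubation of 16 min at room temperature; Measured by: fluorescence of resorufin formed from resazurin, Ex 544/Em 590 nm; Benchmarks: positive control minus NADH, DMSO neutral control.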
Diaph act CS: compounds boosting diaphorase resazurin reduction – biochemical, uHTS, resorufin fluorescence, counter-screen for diaphorase-coupled primary assays, primary screen; Diaphorase/resazurin coupled assay, 16 min; stronger effect = higher value; 1 = vehicle wells, 0 = NADH-free wells; activation factor at 20 µM; 190,000 compounds, 0.005% hits; AID 1229, 2008;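 active = diaphorase activity raised at least twofold by the compound at 20 µM; inactive = activation factor below 2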
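Test system: Clostridium kluyveri diaphorase, purified enzyme; input: enzyme 0.07 U/mL final; buffer or medium: 50 mM HEPES pH 7.4 with 4.542 mM MgCl2, 0.005% Tween 20; also added: 0.114 mM NADH and 0.1 mM resazurin, final amounts; schedule: 16 min enzyme reaction, ambient temperature; technique: fluorescence of resorufin, 544 nm excitation, 590 nm emission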
G6PDH CS: L. mesenteroides G6PDH inhibitors, counter-screen for G6PDH-coupled screening assays, biochemical, Leuconostoc mesenteroides enzyme. glucose-6-phosphate dehydrogenase [Leuconostoc mesenteroides]. Purified L. mesenteroides G6PDH, diaphorase/resazurin coupled fluorescence, 45 min. inhibition, % at 5 µM. 200,000 compounds, 0.12% hits. AID 1020, 2008; in the data active = inhibition above about 50%
PfG6PD inh: PfG6PD enzyme inhibitors, primary screen, biochemical, fluorescence intensity, uHTS; 350,000 compounds, 0.78% hits; inhibition, % at 20 µM; glucose-6-phosphate dehydrogenase-6-phosphogluconolactonase (Plasmodium falciparum 3D7); PfGluPho enzyme, NADPH resazurin-diaphorase fluorescence;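 active = inhibition reaching at least a set limit at 20 µM in the primary screen, cut at about 59% in these data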;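 also: 0% = DMSO wells with substrate and 100% = DMSO wells lacking glucose-6-phosphate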
HKDC1 act conf: HKDC1 hexokinase activators, confirmation, biochemical, single concentration | 740 compounds, 14% hits | AID 504708, 2011 | shares compounds with HKDC1 inh | recombinant HKDC1, G6PDH/diaphorase resazurin fluorescence; stronger effect = lower value | inhibition, % at 20 µM;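 active = inhibition at or below a set negative limit, negative inhibition meaning the enzyme was activated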
PfG6PD confirm: PfG6PD inhibitors, hit retest, confirmation, biochemical, fluorescence intensity, single concentration; shares compounds with PfG6PD inh; recombinant PfGluPho, NADPH-diaphorase-resazurin fluorescence; inhibition, % at 20 µM; 2,400 compounds, 34% hits;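 active = inhibition of at least 50% at 20 µM in any single replicate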;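 also: 0% = DMSO with substrate and 100% = DMSO lacking glucose-6-phosphate substrate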
Diaphorase 10uM: diaphorase inhibitors and chemical oxidizers, confirmation, counter-screen for P. falciparum G6PD inhibitor project, biochemical, fluorescence intensity, 10 µM NADPH. diaphorase-coupled resazurin reduction, NADPH 10 uM. 820 compounds, 39% hits. inhibition, % at 20 µM. AID 504862, 2011. shares compounds with PfG6PD inh;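 active = average inhibition reaching 50% or more with the compound at 20 µM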;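 also: resorufin red fluorescence formed as diaphorase reduces resazurin using NADPH; 0% = DMSO with enzyme and 100% = DMSO without enzyme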
Diaphorase 30uM: diaphorase inhibitors and chemical oxidizers, confirmation, counter-screen for P. falciparum G6PD inhibitor project, biochemical, fluorescence intensity, 30 µM NADPH | shares compounds with PfG6PD inh | Diaphorase/resazurin coupled assay, resorufin fluorescence | inhibition, % at 20 µM | 820 compounds, 29% hits | AID 504863, 2011;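 active = inhibition averaging 50% or more, tested at 20 µM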;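 also: 0% = DMSO with enzyme and 100% = DMSO wells lacking diaphorase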
* marks the source's active call; other numbers are inactive results; . = no result shown; ! = not confirmed by another sample.

SMILES | HKDC1 inh | Tb hexokinase | Diaph inh CS | Diaph act CS | G6PDH CS | PfG6PD inh | HKDC1 act conf | PfG6PD confirm | Diaphorase 10uM | Diaphorase 30uM
Cc1ccc(S(=O)(=O)Nc2c(O)ccc3ccccc23)cc1 | 38* | . | . | . | . | 81* | 35 | 47 | . | .
O=C1C(=O)c2c(ccc3ccccc23)-c2ccccc21 | 33 | . | . | . | . | 62* | -7 | 17 | . | .
Cc1cc(C)cc(COn2ccnc2)c1 | -7 | -4 | 2 | 1 | 8 | -17 | . | . | . | .
O=[N+]([O-])c1ccc2nc(-c3ccncc3)[nH]c2c1 | 6 | -51 | . | . | . | 35 | . | . | . | .
COc1ccc(N2CCN(C(=O)c3sc4ncn(CC(=O)N5CCCCC5C)c(=O)c4c3C)CC2)cc1 (stereo not given) | 2 | . | . | . | . | -6 | . | . | . | .
CN(C)C(=O)/C(C#N)=C\c1cc(Br)c(Sc2ccc(Cl)cc2)o1 | 35* | -4 | 13 | 0.9 | 0 | 107* | 14 | -8 | . | .
CC(C)C1Cc2c(C#N)c(N)sc(=S)c2CO1 (stereo not given) | 3 | 19 | 27 | 0.7 | 9 | 31 | . | . | . | .
Oc1ccc(Br)cc1CNc1cccc2cccnc12 | 40* | . | . | . | . | 72* | 6 | 15 | . | .
CC1=NOC(=O)/C1=C\c1ccc(-c2cc(Cl)ccc2Cl)o1 | 57* | 14 | 2 | 1 | 4 | 80* | 10 | 11 | . | .
Cc1ccc(S(=O)(=O)/N=C2\C=C(Nc3cccc(C(=O)O)c3)C(=O)c3ccccc32)c(C)c1 | 39* | . | . | . | . | 70* | 58 | 39 | . | .
CC1COCC(C)N1C1=C(Cl)C(=O)c2ccccc2C1=O (stereo not given) | 38* | . | . | . | . | 75* | 43 | 64* | 28 | 24
O=C1/C(=C/Nc2cccc([N+](=O)[O-])c2)CCc2ccccc21 | 41* | 24 | 39 | 0.6 | 31 | 67* | 5 | 35 | . | .
C/C(=N\Nc1ccc(C)c(Cl)c1)c1ccncc1 | 2 | . | . | . | . | 46 | . | . | . | .
COc1ccc(CCNC(=O)COC(=O)c2ccc(N3CCCC3=O)cc2)cc1 | 2 | 2 | 0 | 1 | 0 | 1 | . | . | . | .
O=C1Nc2ccccc2C1=Nc1ccc2[nH]c3ccccc3c2c1 | 4 | . | . | . | . | 19 | . | . | . | .
CC(CCC(=O)NN)C1CCC2C3CCC4CC(O)CCC4(C)C3CCC12C (stereo not given) | 1 | . | . | . | . | -23 | . | . | . | .
O=C1C=C(N2CCOCC2)c2ccccc2C1=O | 77* | . | . | . | . | 71* | 79 | 54* | 73* | 83*
CC(Nc1cccc2ccccc12)C(=O)N/N=C/c1ccc([N+](=O)[O-])cc1 (stereo not given) | 15 | -19 | 17 | 0.8 | -1 | 22 | . | . | . | .
CC(=O)N(C1=C(Cl)C(=O)c2ccccc2C1=O)C1CCCCC1 | 58* | 11 | . | . | . | 116* | 78 | 113* | 98* | 95*
CCOc1ccc(NC(=S)NC(=O)c2cncc(Br)c2)cc1 | 0 | . | . | . | . | -4 | . | . | . | .
CNCc1ccccc1Sc1cc(O)ccc1O | 64* | -1 | 32 | 0.7 | 58* | 92* | 65 | 97* | 53* | 18
CC1CN(C(=O)COC(=O)CSc2ccc([N+](=O)[O-])cc2)CC(C)O1 (stereo not given) | 0 | . | . | . | . | 60* | . | -4 | . | .
CC[C@@H](NS(=O)(=O)c1ccc(C)cc1)C(=O)Oc1ccc2c3c(c(=O)oc2c1)CCC3 | 34 | -10 | 18 | 0.8 | -12 | 40 | 1 | . | . | .
O=C(Nc1sc2c(c1C(=O)O)CCC2)c1cccs1 | 8 | 9 | 26 | 0.7 | 0 | 38 | . | . | . | .
COc1cc(N(C)C)ccc1C=c1c2ccccc2n2c1cc(-c1ccccc1)[n+]2C | 41* | . | . | . | . | 83* | 37 | 76* | 14 | 11
SMILES | HKDC1 inh | Tb hexokinase | Diaph inh CS | Diaph act CS | G6PDH CS | PfG6PD inh | HKDC1 act conf | PfG6PD confirm | Diaphorase 10uM | Diaphorase 30uM
Cc1ccc(-c2ccc(/C=C3\C(=O)ON=C3c3ccccc3)o2)c([N+](=O)[O-])c1 | 43* | 8 | 27 | 0.7 | 7 | 70* | 10 | 5 | . | .
O=C(Nc1ccccc1)N1CCC(C(=O)N2CCN(c3ccccc3F)CC2)CC1 | 6 | 9 | 17 | 0.8 | 9 | -2 | . | . | . | .
O=C(O)c1cc(O)c2c(c1)[C@H]([C@H]1c3cc(C(=O)O)cc(O)c3C(=O)c3c(O[C@@H]4O[C@H](CO)[C@@H](O)[C@H](O)[C@H]4O)cccc31)c1cccc(OC3O[C@H](CO)[C@@H](O)[C@H](O)[C@H]3O)c1C2=O (stereo not given in full) | 87* | . | . | . | . | 71* | 52 | 6 | . | .
CCn1c(O)c(N=N)c2ccccc21 | -1 | -11 | 12 | 0.9 | -1 | 12 | . | . | . | .
COc1cc(-c2ccc(NC(C)=O)c(OC)c2)ccc1NC(C)=O | 2 | 7 | . | . | . | 1 | . | . | . | .
COc1ccccc1C(C)NC(=O)CCC(=O)N1CCN(S(=O)(=O)c2ccc(Cl)cc2)CC1 (stereo not given) | -3 | . | . | . | . | -9 | . | . | . | .
O=c1c2cn(Cc3ccccc3)c3ccccc3c-2nn1Cc1ccc(F)cc1Cl | -6 | . | . | . | . | -8 | . | . | . | .
CCc1ccc(S(=O)(=O)Nc2cc(SCC(=O)O)c(O)c3ccccc23)cc1 | 54* | 4 | 25 | 0.8 | 48 | 89* | 26 | 81* | 34 | 21
O=C1C(Nc2ccccc2)=C/C(=N/S(=O)(=O)c2cccs2)c2ccccc21 | 68* | -5 | 1 | 1 | 46 | 110* | 65 | 92* | 78* | 80*
